Screens: PubChem, Broad Institute
RAD52 inh: RAD52 (human) annealing inhibition; recombinant RAD52 DNA annealing, FRET fluorescence; P43351; AID 651710; hit rate 0.46% among 360,000; inhibition, % at 18.7 µM;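 active means every replicate showing at least 50% inhibition; inconclusive means mean inhibition at least 50% but not in every replicate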
PglD inh: inhibitors of Campylobacter jejuni PglD acetyltransferase; purified PglD enzyme, DTNB colorimetric CoA detection; inhibition, % at 12.5 µM; hit rate 0.098% among 360,000; in the data active means inhibition above about 16%, passing the limit was not always enough; inconclusive means no clear call, values can overlap the other calls
RAD54 branch: inhibitors of human RAD54 branch migration; Q92698; RAD54 Holliday junction branch migration, FAM/BHQ fluorescence; inhibition, % at 10.4 µM; hit rate 0.14% among 360,000; AID 602329;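 active means mean normalized replicate activity at least 40 and at least half of replicates scoring 40 or more; inconclusive means only one of the two criteria met; inactive means mean below 40 and under half of replicates reaching 40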;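 further: inhibitors cause a drop in the FAM fluorescence signal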
rRNA inh HTS: inhibitors of bacterial rRNA selective over humanized ribosomes | AID 720706 | hit rate 1.6% among 350,000 | E. coli WT GFP vs humanized-ribosome RFP mutants, fluorescence, 24 h; active compounds read low; DMSO median 0, no signal -100 | GFP signal change (wild-type ribosome), % (concentration not given with the values);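 active means significant combined selectivity score with lowered wild-type GFP, culture density cut under 30%, mutant RFP and density less affected; inactive means any of these conditions unmet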
XiGFP reactiv: reactivates the inactive X chromosome in mouse fibroblasts. XiGFP mouse fibroblasts, % GFP-positive cells imaging, 3 d; cells co-treated with 5-aza-dC sensitizer; scaled so ellipticine positive control = 100%. activation, % at 7.58 µM. hit rate 0.055% among 360,000. AID 743238;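 active means mean normalized replicate activation at least 10% and every replicate at or above 10%; inconclusive means only one of the two criteria met; inactive means mean below 10% and not all replicates reach 10%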
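System: 68-5-11 XiGFP fibroblast line | Buffer or medium: DMEM containing 5-aza-dC | Compound: Single point | Times: Compounds 3 days, fix/stain 15 min at room temperature | Benchmarks: Positive control ellipticine, 6 µM final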
E-sel inducer: E-selectin induction on HUVECs; AID 686992; P16581; hit rate 0.37% among 260,000; activation, % at 7.58 µM; HUVEC E-selectin immunofluorescence imaging; normalized: neutral wells 0, TNF-alpha wells 100;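 active means mean E-selectin-positive cell signal at least 10% of the positive control, reached in at least 60% of replicates, without over 20% cell loss; inconclusive means no rule given, readout overlaps actives, possibly toxicity-flagged; inactive means the rest, including those meeting only one limit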
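Test system: HUVEC | Signal: Immunofluorescence imaging | Read-out: Percent E-selectin-positive cells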
AID977621: growth inhibition of wild-type GFP E. coli, dose response, H69 mutant RFP, cherry-pick | shares compounds with rRNA inh HTS | AID 977621 | 1,900 tested, under 10 active | E. coli wild-type GFP strain growth, fluorescence, 24 h | activity change, negative = inhibition at 50 µM;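 active means Wild-type ribosome reporter drop at least double the humanized mutant ribosome reporter drop, growth loss under a set limit; inconclusive means no clear call, values can overlap the other calls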;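 further: wild-type GFP and H69 mutant RFP strains grown together 50/50 in each well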
AID977628: growth of wild-type and h24-humanized E. coli strains – h24 mutant RFP vs wild-type GFP, cherry-pick, dose response; shares compounds with rRNA inh HTS; E. coli WT GFP strain growth, fluorescence, 24 h; activity change, negative = inhibition at 50 µM; 1,900 tested, under 10 active;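 active means compound lowering the normal-ribosome reporter at least twice as much as the humanized-ribosome reporter, growth loss under a set limit; inconclusive means no clear call, values can overlap the other calls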;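 further: wild-type GFP and h24 humanized RFP strains co-cultured 1 to 1 per well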
Of the large screens only hits and unclear results are named; the others gave an inactive call (follow-up assays come after a bar, where shown). Shown are actives, neighbours in structure and some others; about 2% of the full set was active somewhere.

CC(C)[C@@H]1CC[C@@H](C)C[C@H]1O	rRNA inh HTS -14.3 | AID977621 inactive | AID977628 inconclusive
Cc1nc2ccccn2c1C(=O)CSc1cccc(Cl)c1	none (no result: PglD inh, RAD54 branch, E-sel inducer)
CN1CCN(C(=O)c2cc3nc(-c4ccco4)cc(C(F)(F)F)n3n2)CC1	rRNA inh HTS -27.4 (no result: PglD inh, RAD54 branch, E-sel inducer) | AID977621 inactive | AID977628 inactive
Cc1cc(-c2ccc(C)c(S(=O)(=O)NCC3CCN(Cc4cccc(F)c4)CC3)c2)on1	none (no result: E-sel inducer)
C[C@@H]1CCCCO[C@@H](CN(C)S(=O)(=O)c2cccs2)[C@H](C)CN([C@H](C)CO)C(=O)c2cc(NS(=O)(=O)c3cccs3)ccc2O1	none
CN(CC(=O)Nc1cccc(F)c1)C(=O)Cn1c(=O)oc2ccccc21	rRNA inh HTS -17 (no result: E-sel inducer) | AID977621 inactive | AID977628 inactive
COc1ccc2sc(N(CCN(C)C)C(=O)c3cc(Cl)sc3Cl)nc2c1	none (no result: PglD inh, RAD54 branch)
COc1ccc2c3c([nH]c2c1)[C@@H](CO)N(C(=O)c1ccccc1)CC31CCN(C(=O)CC2CC2)CC1	none (no result: PglD inh, RAD54 branch)
Clc1cccc(Cc2c(-c3cccc(Br)c3)nc3ccc(Br)cn23)c1	none
CCOC(=O)c1nc(S(C)(=O)=O)ncc1Cl	rRNA inh HTS -27 (no result: XiGFP reactiv, E-sel inducer) | AID977621 inactive | AID977628 inconclusive
O=C(Nc1nc2ccccc2s1)Nc1ccc(F)cc1F	none (no result: E-sel inducer)
COC(=O)c1cc(C(=O)Cc2ccccc2)c[nH]1	rRNA inh HTS -22 (no result: PglD inh, RAD54 branch) | AID977621 inactive
CCc1ccc(CN2CCCC(CNS(=O)(=O)c3ccc(OC)cc3)C2)cc1 (stereo unspecified)	rRNA inh HTS -22 (no result: PglD inh, RAD54 branch, E-sel inducer) | AID977621 inactive | AID977628 inconclusive
COCC(=O)N(C[C@H]1N[C@H](CO)[C@@H]1c1ccc(C2=CCCCC2)cc1)C(C)C	none
C[C@H]1CN([C@@H](C)CO)C(=O)c2cc(C#CCN(C)C)cnc2O[C@@H]1CN(C)S(=O)(=O)c1cn(C)cn1	none
Cn1cc([N+](=O)[O-])c(C(=O)Nc2ccc(-c3nc4ccccc4[nH]3)cc2)n1	rRNA inh HTS -25.9 (no result: PglD inh, RAD54 branch, E-sel inducer) | AID977621 inactive | AID977628 inconclusive
CCCC(=O)Nc1ccc2c(c1)C(=O)N(C)[C@@H]1CC[C@@H](CC(=O)N3CCc4ccccc4C3)O[C@H]1CO2	none (no result: RAD52 inh)
C[C@@H]1CCCCO[C@H](CN(C)C)[C@@H](C)CN([C@H](C)CO)C(=O)c2cc(NC(=O)Nc3ccc(C(F)(F)F)cc3)ccc2O1	none
CCOc1ncccc1C(=O)NCc1cccc(OC)c1	none (no result: RAD52 inh, rRNA inh HTS, E-sel inducer)
Cn1cc([N+](=O)[O-])c(C(=O)Nc2ccc3nc(-c4ccccc4)[nH]c3c2)n1	none (no result: E-sel inducer)
Cn1cc(CN2CCCC(C(=O)Nc3cccc(-c4cc5ccccc5[nH]4)c3)C2)cn1 (stereo unspecified)	rRNA inh HTS -33 (no result: E-sel inducer) | AID977621 inactive | AID977628 inactive
CNC[C@@H]1Oc2ccc(NC(=O)CCN3CCOCC3)cc2CC(=O)N([C@@H](C)CO)C[C@H]1C	none
O=C(Nc1ccc(F)cc1)N1CCCCN2[C@@H](CO)[C@H](c3ccc(-c4ccncc4)cc3)[C@@H]2C1	rRNA inh HTS -20 | AID977621 inactive
CCN(C(=O)c1ccnc(C(C)(C)C)c1)c1ccccc1	rRNA inh HTS -34.1 (no result: PglD inh, RAD54 branch, XiGFP reactiv, E-sel inducer) | AID977628 inconclusive
COc1ccc(C(=O)Nc2nc3ccc(S(C)(=O)=O)cc3s2)cc1	none (no result: RAD52 inh, rRNA inh HTS, XiGFP reactiv, E-sel inducer)
CCOC(=O)c1cnc2c(c(C)nn2C)c1Oc1ccc(OC)cc1	rRNA inh HTS -14 (no result: E-sel inducer) | AID977621 inactive | AID977628 inactive
O=C(Nc1cccc2ccccc12)c1ccc([N+](=O)[O-])o1	rRNA inh HTS -19, E-sel inducer inconclusive | AID977621 inconclusive
